According to ChEMBL document CHEMBL4251738, “A BODIPY-Tagged Phosphono Peptide as Activity-Based Probe for Human Leukocyte Elastase” (ACS Med Chem Lett, 2018):
Activity calls are given as the source filed them. The calls are words filed in the database; no cut-off is given here.

Legend:
[1] = target: Prothrombin (Homo sapiens) (UniProt P00734); assay: Inhibition of human thrombin assessed as product formation at 1 uM using Z-Gly-Gly-Arg-AMC as substrate incubated over 60 mins by fluorimetric method
How it was run: (§1)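 Single-point test at 1 μM inhibitor, run in duplicate. Product formation was followed over 60 min. More than 90% product formation after 60 min was scored as no inhibition.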

[2] = target: T1, Neutrophil elastase (Homo sapiens) (UniProt P08246); assay: Irreversible inhibition of human leukocyte elastase assessed as ratio of Kinact to Ki using MeO-Suc-Ala-Ala-Pro-Val-pNA as substrate by spectrophotometric method; conditions: TDE = time-dependent effect
T1 sequence (whole entry): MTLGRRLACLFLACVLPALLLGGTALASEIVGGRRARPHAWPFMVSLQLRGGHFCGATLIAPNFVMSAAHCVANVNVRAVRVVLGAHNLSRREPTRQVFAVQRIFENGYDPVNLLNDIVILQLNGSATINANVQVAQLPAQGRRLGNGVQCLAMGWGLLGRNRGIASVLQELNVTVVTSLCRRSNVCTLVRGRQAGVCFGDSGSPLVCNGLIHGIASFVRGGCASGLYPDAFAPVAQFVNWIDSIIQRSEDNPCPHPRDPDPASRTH
How it was run: (§2)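 From substrate-consumption progress curves, kobs values (means of duplicates) were plotted against inhibitor concentration. kinac/Ki was derived by linear regression as kinac/Ki = kobs/[I](1 + [S]/Km) + d, where d is an offset. SEM is from that regression.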

[3] = target: T2, Pancreatic elastase (Sus scrofa) (UniProt P08419+P00772); assay: Inhibition of porcine pancreatic elastase assessed as ratio of Kinact to Ki using MeO-Suc-Ala-Ala-Pro-Val-pNA as substrate incubated over 60 mins by spectrophotometric method; format: protein assay; how it was run: as §2
[4] = target: T1, Neutrophil elastase (Homo sapiens); assay: Irreversible inhibition of human leukocyte elastase assessed as ratio of Kinact to Ki using MeO-Suc-Ala-Ala-Pro-Val-pNA as substrate incubated over 60 mins by spectrophotometric method; how it was run: as §2
[5] = target: T1, Neutrophil elastase (Homo sapiens); assay: Irreversible inhibition of human leukocyte elastase at 20 nM using MeO-Suc-Ala-Ala-Pro-Val-pNA as substrate incubated for 30 mins followed by substrate addition
[6] = target: Coagulation factor X (Bos taurus) (UniProt P00743); assay: Inhibition of bovine factor 10a assessed as product formation at 1 uM using Boc-Ile-Glu-Gly-Arg-AMC as substrate incubated over 60 mins by fluorimetric method; how it was run: as §1
[7] = target: Cathepsin B (Homo sapiens) (UniProt P07858); assay: Inhibition of human cathepsin B assessed as product formation at 1 uM using Z-Arg-Arg-pNA as substrate incubated over 60 mins by spectrophotometric method; how it was run: as §1
[8] = species on record: Bos taurus; assay: Inhibition of bovine trypsin assessed as product formation at 1 uM using Suc-Ala-Ala-Pro-Arg-pNA as substrate incubated over 60 mins by spectrophotometric method; how it was run: as §1
[9] = species on record: Bos taurus; assay: Inhibition of bovine chymotrypsin assessed as product formation at 1 uM using Suc-Ala-Ala-Pro-Phe-pNA as substrate incubated over 60 mins by spectrophotometric method; how it was run: as §1
[10] = target: Procathepsin L (Homo sapiens) (UniProt P07711); assay: Inhibition of human cathepsin L assessed as product formation at 1 uM using Z-Phe-Arg-pNA as substrate incubated over 60 mins by spectrophotometric method; how it was run: as §1
[11] = target: T1, Neutrophil elastase (Homo sapiens); assay: Inhibition of human leukocyte elastase at 2.5 uM preincubated with sivelestat for 5 mins followed by compound addition measured after 20 mins in presence of sivelestat by in gel fluorescence detection based SDS-PAGE analysis
How it was run: (§3)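 It was then incubated with 2.5 μM probe. Samples were resolved by SDS-PAGE, read by in-gel fluorescence and then by Coomassie staining.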

[12] = target: T1, Neutrophil elastase (Homo sapiens); assay: Binding affinity to human leukocyte elastase at 2.5 uM incubated for 20 mins post HEK cell lysate addition by Coomassie brilliant blue G-250 staining based assay
How it was run: (§4)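 HLE (600 ng) was incubated with 2.5 μM probe for 20 min. HEK cell lysate (9 μg) was added either before or after that incubation. Lysate alone and HLE alone were run as reference lanes. Samples went on SDS-PAGE, read by in-gel fluorescence and then by Coomassie staining.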

[13] = target: T1, Neutrophil elastase (Homo sapiens); assay: Binding affinity to human leukocyte elastase at 2.5 uM after 20 mins by Coomassie brilliant blue G-250 staining based assay
How it was run: (§5)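 Varying amounts of HLE were incubated with 2.5 μM fluorescent probe and then run on SDS-PAGE. Labeled HLE was read by in-gel fluorescence as bands at about 29 kDa. The same gel was then stained with Coomassie.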

[14] = species on record: Bos taurus; assay: Inhibition of bovine chymotrypsin assessed as ratio of Kinact to Ki using Suc-Ala-Ala-Pro-Phe-pNA as substrate incubated over 60 mins by spectrophotometric method; how it was run: as §2
[15] = target: T1, Neutrophil elastase (Homo sapiens); assay: Binding affinity to human leukocyte elastase at 2.5 uM incubated for 20 mins post HEK cell lysate addition by in gel fluorescence detection based SDS-PAGE analysis; how it was run: as §4
[16] = target: T1, Neutrophil elastase (Homo sapiens); assay: Binding affinity to human leukocyte elastase at 160 ng after 20 mins by in gel fluorescence detection based SDS-PAGE analysis; how it was run: as §5
[17] = target: T1, Neutrophil elastase (Homo sapiens); assay: Binding affinity to human leukocyte elastase at 2.5 uM incubated for 20 mins followed by HEK cell lysate addition by Coomassie brilliant blue G-250 staining based assay; how it was run: as §4
[18] = target: T1, Neutrophil elastase (Homo sapiens); assay: Irreversible inhibition of human leukocyte elastase at 50 nM using MeO-Suc-Ala-Ala-Pro-Val-pNA as substrate incubated for 30 mins followed by substrate addition
[19] = target: T1, Neutrophil elastase (Homo sapiens); assay: Inhibition of human leukocyte elastase at 2.5 uM preincubated with sivelestat for 5 mins followed by compound addition measured after 20 mins in presence of sivelestat by Coomassie brilliant blue G-250 staining based assay; how it was run: as §3
[20] = target: T1, Neutrophil elastase (Homo sapiens); assay: Binding affinity to human leukocyte elastase at 2.5 uM after 20 mins by in gel fluorescence detection based SDS-PAGE analysis; how it was run: as §5
[21] = target: T1, Neutrophil elastase (Homo sapiens); assay: Binding affinity to human leukocyte elastase at 2.5 uM incubated for 20 mins followed by HEK cell lysate addition by in gel fluorescence detection based SDS-PAGE analysis; how it was run: as §4
[22] = target: T2, Pancreatic elastase (Sus scrofa); assay: Inhibition of porcine pancreatic elastase assessed as product formation at 1 uM using MeO-Suc-Ala-Ala-Pro-Val-pNA as substrate incubated over 60 mins by spectrophotometric method; format: protein assay; how it was run: as §1

Coagulation factor X (Bos taurus), sequence (P00743 41-180 limits assumed): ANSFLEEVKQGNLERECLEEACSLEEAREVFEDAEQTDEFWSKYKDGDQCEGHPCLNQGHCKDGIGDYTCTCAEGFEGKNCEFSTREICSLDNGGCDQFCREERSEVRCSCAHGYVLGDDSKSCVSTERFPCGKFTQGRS
Coagulation factor X (Bos taurus), sequence (P00743 234-492 limits assumed): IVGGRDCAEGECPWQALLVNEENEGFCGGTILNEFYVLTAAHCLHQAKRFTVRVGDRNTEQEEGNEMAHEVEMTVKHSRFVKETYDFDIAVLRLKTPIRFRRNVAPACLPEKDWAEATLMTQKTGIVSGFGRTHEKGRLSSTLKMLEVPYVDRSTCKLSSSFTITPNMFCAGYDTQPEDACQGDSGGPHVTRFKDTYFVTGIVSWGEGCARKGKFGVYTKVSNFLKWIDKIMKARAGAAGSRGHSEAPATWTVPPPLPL
Procathepsin L (Homo sapiens), sequence (P07711 114-333 limits assumed): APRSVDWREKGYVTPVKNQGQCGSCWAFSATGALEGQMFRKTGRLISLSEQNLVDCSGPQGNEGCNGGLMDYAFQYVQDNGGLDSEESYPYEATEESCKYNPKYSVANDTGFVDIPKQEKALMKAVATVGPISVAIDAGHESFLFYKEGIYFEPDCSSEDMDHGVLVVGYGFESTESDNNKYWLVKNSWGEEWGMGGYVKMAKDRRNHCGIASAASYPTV

With `CSc1ccc(OP(=O)(Oc2ccc(SC)cc2)[C@@H](NC(=O)[C@@H]2CCCN2C(=O)[C@@H](NC(=O)OC(C)(C)C)C(C)C)C(C)C)cc1` the inhibition [1] was over 90%, the inhibition [2] was “Tde” and the Ratio [3] was 7990 M⁻¹ s⁻¹. For the same compound, the Ratio [4] was 399000 M⁻¹ s⁻¹, the inhibition [5] was “Active” and the inhibition [6] was over 90%. For the same compound, the inhibition [7] was over 90%, the inhibition [8] was over 90% and the inhibition [9] was over 90%. For the same compound, the inhibition [10] was over 90%.
In the case of `CSc1ccc(OP(=O)(Oc2ccc(SC)cc2)[C@@H](NC(=O)[C@@H]2CCCN2C(=O)[C@@H](NC(=O)Cn2cc(-c3ccc(C4=C5C(C)=CC(C)=[N+]5[B-](F)(F)n5c(C)cc(C)c54)cc3)nn2)C(C)C)C(C)C)cc1`, the inhibition [11] is reported as “inactive”, the Activity [12] is reported as “Active” and the inhibition [1] is reported as over 90%. For the same compound, the Ratio [3] was 1440 M⁻¹ s⁻¹, the Ratio [4] was 88400 M⁻¹ s⁻¹ and the Activity [13] was “Active”. For the same compound, the Ratio [14] was 565 M⁻¹ s⁻¹, the Activity [15] was “Active” and the inhibition [6] was over 90%. For the same compound, the inhibition [7] was over 90%, the Activity [16] was “Active” and the inhibition [8] was over 90%. The Activity [17] was “Active”, the inhibition [18] was “Active” and the inhibition [19] was “inactive”. For the same compound, the Activity [20] was “Active”, the Activity [21] was “Active” and the inhibition [10] was over 90%.
For `CC(C)(C)C(=O)Oc1ccc(S(=O)(=O)Nc2ccccc2C(=O)NCC(=O)O)cc1`, the inhibition [4] was “Dose-dependent effect”.
For `CSc1ccc(OP(=O)(Oc2ccc(SC)cc2)[C@H](NC(=O)[C@@H]2CCCN2C(=O)[C@@H](NC(=O)OC(C)(C)C)C(C)C)C(C)C)cc1`, the inhibition [1] was over 90%, the inhibition [2] was “Tde” and the Ratio [4] was 1000 M⁻¹ s⁻¹. For the same compound, the inhibition [6] was over 90%, the inhibition [7] was over 90% and the inhibition [8] was over 90%. The inhibition [9] was over 90%, the inhibition [22] was over 90% and the inhibition [10] was over 90%.
